Values after ≈ are worked out from the molar mass of the structure shown.
Assays:
[1] = test system: Enterococcus faecalis; test: Effect on growth of Enterococcus faecalis GW01 incubated for 18 hrs by broth microdilution method; format: organism-based; conditions: in vivo
[2] = Prodrug activation in ciprofloxacin sensitive Escherichia coli isolate EC16 expressing bacterial beta lactamase CTX-M-15 assessed as bacterial CTX-M-15-mediated ciprofloxacin release by measuring growth inhibition incubated for 18 hrs by broth microdilution method
[3] = Prodrug activation in Escherichia coli CFT073 expressing beta lactamase CTX-M-1 assessed as bacterial CTX-M-1-mediated ciprofloxacin release by measuring growth inhibition incubated for 18 hrs in presence of human serum by broth microdilution method; conditions: bacteria
In short: (§1)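 MIC assay in E. coli CFT073 carrying pSU18 (empty pEMP or encoding CTX-M-1), run in the presence of human serum. The read-out is the minimal concentration inhibiting bacterial growth.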

[4] = test system: Enterococcus faecalis; test: Effect on growth of Enterococcus faecalis ATCC 29212 incubated for 18 hrs by broth microdilution method; format: organism-based; conditions: in vivo
[5] = Prodrug activation in ciprofloxacin-resistant Escherichia coli isolate EC19 expressing bacterial beta lactamase CTX-M-15 assessed as bacterial CTX-M-15-mediated ciprofloxacin release by measuring growth inhibition incubated for 18 hrs by broth microdilution method
[6] = Prodrug activation in ciprofloxacin sensitive Escherichia coli isolate EC11 expressing bacterial beta lactamase CTX-M-15 assessed as bacterial CTX-M-15-mediated ciprofloxacin release by measuring growth inhibition incubated for 18 hrs by broth microdilution method
[7] = test system: Escherichia coli; test: Growth inhibition of ciprofloxacin-susceptible Escherichia coli CFT073 harboring pSU18 incubated for 18 hrs by broth microdilution method; format: organism-based; conditions: in vivo
In short: (§2)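 MIC determination in E. coli CFT073, either wild type or carrying pSU18 (empty pEMP, or encoding CTX-M, NDM-1 or KPC). Dose–response growth curves were run, and each point is the mean ± SEM of n = 3. The MIC is the minimal concentration that inhibits bacterial growth.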

[8] = Prodrug activation in ciprofloxacin-resistant Escherichia coli isolate EC12 expressing bacterial beta lactamase CTX-M-15 assessed as bacterial CTX-M-15-mediated ciprofloxacin release by measuring growth inhibition incubated for 18 hrs by broth microdilution method
[9] = test system: Escherichia coli; test: Bactericidal activity against Escherichia coli CFT073 expressing pSU18 assessed as reduction in colony forming units at 78 nM measured after 6 hrs; format: ADME, organism-based; conditions: in vivo, 0.078 µM
In short: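 Time-kill assay on uropathogenic E. coli CFT073 carrying pSU18, either empty (pEMP, β-lactamase coding sequence absent) or encoding CTX-M-1. Cells were left untreated or exposed to drug, and viability was followed over time by CFU counts, with a 6 h incubation read-out.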

[10] = Prodrug activation in Escherichia coli CFT073 expressing NDM1 assessed as bacterial NDM1-mediated ciprofloxacin release by measuring growth inhibition incubated for 18 hr by broth microdilution method; conditions: bacteria; in short: as §2
[11] = Prodrug activation in Escherichia coli CFT073 expressing beta lactamase CTX-M-1 assessed as bacterial CTX-M-1-mediated ciprofloxacin release by measuring growth inhibition incubated for 18 hrs by broth microdilution method; conditions: bacteria; in short: as §2
[12] = Prodrug activation in Escherichia coli CFT073 expressing KPC3 assessed as bacterial KPC3-mediated ciprofloxacin release by measuring growth inhibition incubated for 18 hr by broth microdilution method; conditions: bacteria; in short: as §2
[13] = test system: Bacteria; test: Prodrug activation assessed as bacterial N-terminal His6-tagged CTX-M-15-mediated ciprofloxacin release by measuring inhibition of DNA gyrase activity 1 uM by SYBR Safe DNA gel staining-based agarose gel electrophoresis relative to control
In short: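 Cell-free assay using recombinant DNA gyrase with relaxed pBR322 plasmid DNA as substrate. Compounds were incubated with the gyrase and DNA in the absence or presence of purified recombinant β-lactamase CTX-M-15.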

[14] = Ratio of prodrug activation in Escherichia coli CFT073 expressing beta lactamase CTX-M-1 assessed as bacterial CTX-M-1-mediated ciprofloxacin release by measuring bactericidal activity to bactericidal activity against Escherichia coli CFT073 expressing pSU18
[15] = Prodrug activation in ciprofloxacin sensitive Escherichia coli isolate EC17 expressing bacterial beta lactamase CTX-M-15 assessed as bacterial CTX-M-15-mediated ciprofloxacin release by measuring growth inhibition incubated for 18 hrs by broth microdilution method
[16] = test system: Escherichia coli; test: Growth inhibition of Escherichia coli CFT073 incubated for 18 hrs by broth microdilution method; format: organism-based; conditions: in vivo; in short: as §2
[17] = test system: Escherichia coli; test: Growth inhibition of Escherichia coli CFT073 expressing pSU18 incubated for 18 hrs in presence of human serum; format: organism-based; in short: as §1
[18] = Prodrug activation in ciprofloxacin-resistant Escherichia coli isolate EC13 expressing bacterial beta lactamase CTX-M-15 assessed as bacterial CTX-M-15-mediated ciprofloxacin release by measuring growth inhibition incubated for 18 hrs by broth microdilution method

With `CC(=O)N[C@@H]1C(=O)N2C(C(=O)O)=C(COC(=O)c3cn(C4CC4)c4cc(N5CCNCC5)c(F)cc4c3=O)CS[C@H]12` the Activity [1] was “Non-Toxic”, the “growth inhibition (GI)” value [2] was “Active” and the “growth inhibition (GI)” value [3] was “Active”. The Activity [4] was “Non-Toxic”, the “growth inhibition (GI)” value [5] was “Not Active” and the “growth inhibition (GI)” value [6] was “Active”. For the same compound, the MIC [7] was 0.18 µg/mL (≈ 0.307 µM), the “growth inhibition (GI)” value [8] was “Not Active” and the Activity [9] was “Non-Toxic”. The MIC [10] was 0.04 µg/mL (≈ 0.0683 µM), the MIC [11] was 0.04 µg/mL (≈ 0.0683 µM) and the MIC [12] was 0.04 µg/mL (≈ 0.0683 µM). The inhibition [13] was > 50%, the Ratio [14] was > 100 and the “growth inhibition (GI)” value [15] was “Active”. For the same compound, the MIC [16] was 0.18 µg/mL (≈ 0.307 µM), the Activity [17] was “Non-Toxic” and the “growth inhibition (GI)” value [18] was “Not Active”.

Reference: ChEMBL document CHEMBL4334441, “Exploitation of Antibiotic Resistance as a Novel Drug Target: Development of a β-Lactamase-Activated Antibacterial Prodrug” (J Med Chem, 2019)
